Cneo AK release: Cryptococcus neoformans cell lysis inducers, primary screen, AK release luminescence, single concentration; C. neoformans lysis, adenylate kinase release luminescence, 4 h; normalised: neutral wells 0, clomiphene wells 100; lysis activity, % at 15 µM; 0.2% of 360,000 active;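 active = mean lysis activity across replicates of at least 80%, whatever share of replicates individually reach that level; inactive = mean lysis activity below 80%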
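Test system: log-phase Cryptococcus neoformans yeast cells. Input: 5 × 10^6 yeast cells/mL. Medium: fresh YPD growth medium. Doses: single dose. Incubation: static 4 h at 37 °C with compound, 1 h detection. Measured by: luminescent adenylate kinase detection reagent. Read-out: signal increase indicating cell lysis. Benchmarks: Clomiphene.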
INS-1E GSIS act: GLuc luminescence reporter in INS-1E cells, primary screen for activators of glucose-dependent secretion of insulin; activation, % at 16.6 µM; INS-1E GLuc reporter insulin secretion, 2-3 h; AID 743287, 2014; 0.61% of 370,000 active;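 active = lowest replicate activation of at least 40%, so every replicate reaches that level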
CFTR F508del cor: F508del CFTR correction, initial screen, CFBE line, single point | CFBE cells, YFP halide quenching; stimulated with forskolin plus potentiator P3; % fluorescence drop versus neutral controls | 0.36% of 350,000 active | activity (quench increase), % at 7.58 µM;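 active = mean added fluorescence quench of at least 8% versus neutral control, with both replicates also reaching 8%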;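 also: cells transiently co-express mutant CFTR-F508del with the halide-sensitive YFP; corrector assay measuring rescue of mutant channel to the surface after 24 h compound exposure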
HIV Env fusion: inhibitors of HIV-1 Env-driven cell-cell fusion, primary screen, HeLa-JRFL effector, CEM21 target cells, luciferase | inhibition, % at 12.3 µM | 1.1% of 360,000 active;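 active = mean replicate inhibition score of at least 50 and every replicate individually at or above 50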
rRNA inh HTS: reduced GFP signal of wild-type E. coli, primary screen, bacterial rRNA inhibitor project, GFP/RFP fluorescence, OD600, single point | AID 720706, 2013 | E. coli WT GFP vs humanized-ribosome RFP mutants, 24 h; active compounds read low; DMSO median 0, no signal -100 | 1.6% of 350,000 active | GFP signal change (wild-type ribosome), % (no concentration beside the values);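 active = significant combined selectivity score with lowered wild-type GFP, culture density cut under 30%, mutant RFP and density less affected; inactive = any of these conditions unmet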
miR-122 sensor: miR-122 Renilla sensor signal increase in Huh7, primary screen, miR-122 inhibitor project, cell-based, single point, plate reader; Huh7 miR-122 Renilla luciferase sensor, 48 h; neutral wells = 0, positive control = 100; activation (reporter increase), % at 12.5 µM; 0.3% of 340,000 active;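 active = mean replicate activation score at least 90 and every replicate individually at or above 90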;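 also: higher luciferase means less miR-122 activity so hits act as miR-122 inhibitors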
Numbers stand for hits; 0 = inactive; ? = inconclusive; - = not tested or not shown; [ ] = dose if it differs, or a comment. Only some compounds are listed: those with a hit (about 3.1% of all), similar ones and a draw of the others.

SMILES	Cneo AK release	INS-1E GSIS act	CFTR F508del cor	HIV Env fusion	rRNA inh HTS	miR-122 sensor
CO[C@@H]1CN(C)C(=O)c2ccc(NS(=O)(=O)c3cccc(C)c3)cc2OC[C@@H](C)NC[C@@H]1C	-	0	-	-	0	-
O=C(NC(=S)Nc1ccccc1N1CCOCC1)c1cccs1	-	0	-	0	-29	-
COCC#Cc1ccc([C@H]2[C@@H](CO)N3C(=O)CN(C(=O)Nc4ccc(F)cc4)C[C@H]23)cc1	-	0	0	-	0	-
O=C(c1cc2sccc2n1Cc1ccc(F)cc1)N1CCN(c2nc3ccccc3s2)CC1	0	-	-	87	-	0
CCN(c1ccc(OC)cc1)S(=O)(=O)c1cc(-c2cc(C)no2)ccc1C(C)C	-	0	0	0	0	0
CC(=O)C1=C(C)N(Cc2ccc(Br)cc2)C(=S)NC1c1cccc(Br)c1 (centres undefined)	-	0	0	?	0	-
COc1ccc(CN2C[C@@H](C)[C@@H](OC)CN(C)C(=O)c3cc(NC(C)=O)ccc3OC[C@H]2C)cc1	0	0	0	-	0	0
O=S(=O)(Nc1ccc(-c2nc3cccnc3s2)cc1)c1cc(F)ccc1F	-	0	0	0	-20	0
C[C@H](O)C#Cc1ccc2c(c1)O[C@H](CN(C)C(=O)C1CCCCC1)[C@@H](C)CN([C@@H](C)CO)S2(=O)=O	0	0	0	0	0	0
Cc1ncc(CSc2nccc(=O)[nH]2)c(CO)c1O	0	81	0	0	0	0
Cc1ccccc1NC(=O)CN1C(=O)S/C(=C/c2cccnc2)C1=O	0	40	0	0	0	0
C[C@H](CO)N1C[C@H](C)[C@@H](CN(C)Cc2ccc(C(F)(F)F)cc2)Oc2ccc(NC(=O)C3CCCCC3)cc2CC1=O	0	0	0	0	0	0
CNC(=O)C[C@@H]1CC[C@H]2[C@@H](COC[C@H](O)CN2C(=O)Nc2ccc3c(c2)OCO3)O1	89.1	0	0	-	0	0
CCOC(=O)C1=CCN(S(=O)(=O)c2cccc(Cl)c2)C1c1ccc(C)cc1 (centres undefined)	0	0	0	-	0	0
C[C@@H]1CN([C@H](C)CO)C(=O)c2cc(C3=CCCCC3)cnc2O[C@@H]1CN(C)C(=O)Nc1cccc(F)c1	0	0	0	0	0	0
Cc1cnc(C(=O)OC(C)C(=O)Nc2ccc(Oc3ccccc3)cc2)cn1 (centres undefined)	0	0	0	-	0	0
C[C@@H]1CN([C@@H](C)CO)C(=O)c2cc(NC(=O)Nc3ccc4c(c3)OCO4)ccc2O[C@@H](C)CCCCO[C@H]1CN(C)Cc1ccc(Cl)c(Cl)c1	0	0	0	67[16.7 µM]	0	0
C[C@@H]1CN([C@H](C)CO)C(=O)c2cc(NC(=O)NC3CCCCC3)ccc2O[C@@H](C)CCCCO[C@H]1CN(C)C(=O)NC1CCCCC1	0	0	0	0	0	0
CO[C@H]1CN(C)C(=O)c2cc(NC(=O)C3CCC3)ccc2OC[C@@H](C)N(Cc2cccnc2)C[C@@H]1C	0	0	0	-	0	-
Cc1cccc(N(CC(=O)Nc2ccccc2F)S(C)(=O)=O)c1	0	-	-	0	-	0
O=[N+]([O-])c1ccccc1-c1ccc(CN2CCN(c3ccccc3)CC2)o1	0	0	0	0	-36	-
COc1ccc2c3c(n(C)c2c1)[C@H](CO)N(C(=O)NC(C)C)CC31CCN(CC2CCCC2)CC1	-	0	0	-	0	-
COc1ccc(C(=O)CCS(=O)(=O)c2ccc(F)cc2)cc1OC	0	60	0	0	0	0
Cc1c(C(=O)NN)nn(-c2ccc(Cl)cc2)c(=O)c1C#N	-	0	0	0	-16	-
O=C1CN(S(=O)(=O)Cc2ccccc2)C[C@H]2[C@H](c3ccc(C#Cc4ccc(F)cc4)cc3)[C@@H](CO)N12	-	0	0	-	0	-
SMILES	Cneo AK release	INS-1E GSIS act	CFTR F508del cor	HIV Env fusion	rRNA inh HTS	miR-122 sensor
CC(C)Oc1cc(NC(=O)CSCC(=O)Nc2cccc(C(F)(F)F)c2)c(Cl)cc1Cl	0	0	-	61.8	0	0
Cc1ccc(S(=O)(=O)Nc2ccc3c(c2)CC(=O)N([C@@H](C)CO)C[C@H](C)[C@H](CN(C)Cc2ccc(-c4ccccc4)cc2)O3)cc1	0	0	0	0	0	0
Cc1noc(C)c1S(=O)(=O)N(C)C[C@H]1Oc2ccc(NC(=O)Nc3ccccc3)cc2C(=O)N([C@H](C)CO)C[C@@H]1C	-	0	-	-	0	-
O=C(CCc1c[nH]c2ccccc12)Nc1ccc(Nc2ccncc2)cc1	-	0	0	0	0	-
Cc1cccc(S(=O)(=O)N2C[C@@H](O)COC[C@@H]3O[C@H](CC(=O)NCc4ccncn4)CC[C@H]32)c1	0	0	0	-	0	0
COc1ccc(S(=O)(=O)N(CCc2ccccc2)CC(=O)N2CCOCC2)cc1	0	-	-	0	-	125.2
O=C(COc1ccccc1/C=C1/NC(=O)NC1=O)Nc1ccccc1	0	0	0	0	-26.2	0
CCCNC(=S)N1CCN(c2nc(-c3ccc(C)cc3)cs2)CC1	0	0	0	0	0	0
Cc1ccc(CCNS(=O)(=O)c2ccc3c(c2)C(C)(C)C(=O)N3C)cc1	0	-	0	-	0	-
O=C1c2ccccc2C(=O)N1Cc1cnc(N2CCN(c3ccccc3)CC2)s1	-	0	11	0	-28	-
CC(C)NC(=O)Nc1ccc2c(c1)C(=O)N([C@@H](C)CO)C[C@H](C)[C@@H](CN(C)Cc1ccc3c(c1)OCO3)OCCCC[C@@H](C)O2	102	0	0	0	0	0
CCN(Cc1ccccc1)S(=O)(=O)c1cc(C(=O)c2c(N)n(C)c(=O)n(C)c2=O)ccc1OC	-	0	0	0	-37	-
COc1cccc(-c2cc3nc(Nc4ccc(OC)c(OC)c4)n(C)c(=O)c3s2)c1	0	0	0	0	0	0
O=C(Nc1ccc(F)c(F)c1)c1ccc(F)c(S(=O)(=O)N2CCC3(CC2)OCCO3)c1	-	0	0	0	-27.0	-
COc1ccc(NC(=O)Nc2cccc3c2O[C@@H](CN(C)S(=O)(=O)c2ccc(Cl)cc2)[C@@H](C)CN([C@@H](C)CO)C3=O)cc1	0	0	0	0	0	0
O=C(Cc1ccccc1)N1C[C@H]2[C@@H](c3ccccc31)[C@@H](CO)N2C(=O)c1cccc(F)c1	0	0	0	-	0	0
COc1ccc(-n2c(=O)n(Cc3ccccc3)c(=O)c3[nH]cnc32)cc1	-	0	0	0	0	-
CCCC(=O)Nc1ccc2c(c1)C(=O)N(C)[C@H]1CC[C@@H](CC(=O)NCc3ccccc3)O[C@H]1CO2	0	0	0	0	0	0
Nc1[nH]c(C(=O)c2ccccc2)c(-c2ccccc2Br)c1C(=O)c1ccccc1	-	0	0	0	-41	-
COc1cccc(S(=O)(=O)Nc2ccc3c(c2)[C@H]2C[C@@H](CC(=O)NCCc4ccccc4)O[C@@H](CO)[C@H]2O3)c1	0	0	0	0	0	0
CC1CCc2c(sc3ncnc(N4CCOCC4)c23)C1 (centres undefined)	0	-	-	92	-	0
O=C(CSc1nnc2nnc3ccccc3n12)N1CCOCC1	0	0	0	0	-25	-
